Tested on: Fibroblast
Assay: Multiplex assay against human fibroblast
Format: toxicity, cell-based
Method in brief: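 Four dyes were applied at seeding to live cells: Hoechst33342, BioTracker Green Microtubule Cytoskeleton Dye, MitoTracker Red and Annexin V Alexa Fluor 680. Imaging after compound addition used a CQ1 microscope at 37°C and 5% CO2. CellPathfinder machine-learning gating then sorted cells into Hoechst high-intensity objects or normal cells, normal cells into healthy, pyknosed or fragmented nuclei, and pyknosed cells into mitotic or apoptotic, with tubulin, mitochondrial-mass and membrane-permeability phenotypes given as per cents of healthy-nucleus cells.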

[1] = 12 h, 1 µM, compound concentration 1 uM, replicate 1
[2] = 12 h, 1 µM, compound concentration 1 uM, replicate 2
[3] = 12 h, 10 µM, compound concentration 10 uM, replicate 1
[4] = 12 h, 10 µM, compound concentration 10 uM, replicate 2
[5] = 24 h, 1 µM, compound concentration 1 uM, replicate 1
[6] = 24 h, 1 µM, compound concentration 1 uM, replicate 2
[7] = 24 h, 10 µM, compound concentration 10 uM, replicate 1
[8] = 24 h, 10 µM, compound concentration 10 uM, replicate 2
[9] = 48 h, 1 µM, compound concentration 1 uM, replicate 1
[10] = 48 h, 1 µM, compound concentration 1 uM, replicate 2
[11] = 48 h, 10 µM, compound concentration 10 uM, replicate 1
[12] = 48 h, 10 µM, compound concentration 10 uM, replicate 2

## CN1CCN(CCOc2cc(OC3CCOCC3)c3c(Nc4c(Cl)ccc5c4OCO5)ncnc3c2)CC1 [SARACATINIB]
[1]
  Population Apoptotic (%): 59%
  Population Fragmented Nuclei (%): 22%
  Population Healthy Nuclei (%): 49%
  Population Hoechst High Intensity Objects (%): 10%
  Population Membrane Permeable-Phenotype (%): 24%
  Population Mitochondria Different-Phenotype (%): 9%
  Population Mitotic Cells (%): 40%
  Population Normal (%): 89%
  Population Pyknosed Nuclei (%): 27%
  Population Tubulin-Different-Phenotype (%): 43%
[2]
  Population Apoptotic (%): 70%
  Population Fragmented Nuclei (%): 9%
  Population Healthy Nuclei (%): 72%
  Population Membrane Permeable-Phenotype (%): 0%
  Population Mitochondria Different-Phenotype (%): 23%
  Population Mitotic Cells (%): 30%
  Population Normal (%): 90%
  Population Pyknosed Nuclei (%): 18%
  Population Tubulin-Different-Phenotype (%): 10%
[3]
  Population Apoptotic (%): 60%
  Population Fragmented Nuclei (%): 20%
  Population Healthy Nuclei (%): 57%
  Population Hoechst High Intensity Objects (%): 13%
  Population Membrane Permeable-Phenotype (%): 16%
  Population Mitochondria Different-Phenotype (%): 21%
  Population Mitotic Cells (%): 39%
  Population Normal (%): 86%
  Population Pyknosed Nuclei (%): 21%
  Population Tubulin-Different-Phenotype (%): 91%
[4]
  Population Apoptotic (%): 75%
  Population Fragmented Nuclei (%): 9%
  Population Healthy Nuclei (%): 71%
  Population Hoechst High Intensity Objects (%): 7%
  Population Membrane Permeable-Phenotype (%): 21%
  Population Mitochondria Different-Phenotype (%): 100%
  Population Mitotic Cells (%): 25%
  Population Normal (%): 92%
  Population Pyknosed Nuclei (%): 18%
  Population Tubulin-Different-Phenotype (%): 100%
[5]
  Population Apoptotic (%): 47%
  Population Fragmented Nuclei (%): 22%
  Population Healthy Nuclei (%): 61%
  Population Hoechst High Intensity Objects (%): 12%
  Population Membrane Permeable-Phenotype (%): 17%
  Population Mitochondria Different-Phenotype (%): 6%
  Population Mitotic Cells (%): 52%
  Population Normal (%): 87%
  Population Pyknosed Nuclei (%): 16%
  Population Tubulin-Different-Phenotype (%): 35%
[6]
  Population Apoptotic (%): 50%
  Population Fragmented Nuclei (%): 14%
  Population Healthy Nuclei (%): 67%
  Population Hoechst High Intensity Objects (%): 8%
  Population Membrane Permeable-Phenotype (%): 6%
  Population Mitochondria Different-Phenotype (%): 13%
  Population Mitotic Cells (%): 50%
  Population Normal (%): 91%
  Population Pyknosed Nuclei (%): 18%
  Population Tubulin-Different-Phenotype (%): 4%
[7]
  Population Apoptotic (%): 50%
  Population Fragmented Nuclei (%): 32%
  Population Healthy Nuclei (%): 57%
  Population Hoechst High Intensity Objects (%): 26%
  Population Membrane Permeable-Phenotype (%): 11%
  Population Mitochondria Different-Phenotype (%): 22%
  Population Mitotic Cells (%): 50%
  Population Normal (%): 73%
  Population Pyknosed Nuclei (%): 10%
  Population Tubulin-Different-Phenotype (%): 89%
[8]
  Population Apoptotic (%): 85%
  Population Fragmented Nuclei (%): 11%
  Population Healthy Nuclei (%): 54%
  Population Hoechst High Intensity Objects (%): 8%
  Population Membrane Permeable-Phenotype (%): 21%
  Population Mitochondria Different-Phenotype (%): 96%
  Population Mitotic Cells (%): 14%
  Population Normal (%): 91%
  Population Pyknosed Nuclei (%): 34%
  Population Tubulin-Different-Phenotype (%): 93%
[9]
  Population Apoptotic (%): 55%
  Population Fragmented Nuclei (%): 40%
  Population Healthy Nuclei (%): 52%
  Population Hoechst High Intensity Objects (%): 10%
  Population Membrane Permeable-Phenotype (%): 11%
  Population Mitochondria Different-Phenotype (%): 2%
  Population Mitotic Cells (%): 44%
  Population Normal (%): 89%
  Population Pyknosed Nuclei (%): 6%
  Population Tubulin-Different-Phenotype (%): 31%
[10]
  Population Apoptotic (%): 66%
  Population Fragmented Nuclei (%): 31%
  Population Healthy Nuclei (%): 66%
  Population Hoechst High Intensity Objects (%): 41%
  Population Membrane Permeable-Phenotype (%): 15%
  Population Mitochondria Different-Phenotype (%): 1%
  Population Mitotic Cells (%): 33%
  Population Normal (%): 58%
  Population Pyknosed Nuclei (%): 2%
  Population Tubulin-Different-Phenotype (%): 51%
[11]
  Population Apoptotic (%): 71%
  Population Fragmented Nuclei (%): 31%
  Population Healthy Nuclei (%): 62%
  Population Hoechst High Intensity Objects (%): 35%
  Population Membrane Permeable-Phenotype (%): 8%
  Population Mitochondria Different-Phenotype (%): 13%
  Population Mitotic Cells (%): 28%
  Population Normal (%): 64%
  Population Pyknosed Nuclei (%): 6%
  Population Tubulin-Different-Phenotype (%): 89%
[12]
  Population Apoptotic (%): 0%
  Population Fragmented Nuclei (%): 44%
  Population Healthy Nuclei (%): 55%
  Population Hoechst High Intensity Objects (%): 27%
  Population Membrane Permeable-Phenotype (%): 12%
  Population Mitochondria Different-Phenotype (%): 23%
  Population Mitotic Cells (%): 0%
  Population Normal (%): 72%
  Population Pyknosed Nuclei (%): 0%
  Population Tubulin-Different-Phenotype (%): 93%

Reference: ChEMBL document CHEMBL4689842, “EUbOPEN Chemogenomics Library wave 1” (2021)
